In publication PMC12800764 (ESMO Open, 2025):
Entries after “also recorded” stand apart in the source; their conditions may differ.

Key:
advanced solid tumors = conditions: 0 of 25; cited from earlier work
[1] = Plasma pharmacokinetics of E7386, noncompartmental analysis, Study 103; type: in vivo, human; conditions: 10-160 mg b.i.d.
[2] = tested on: patients with advanced, unresectable, or recurrent solid tumors; test: Dose-limiting toxicity evaluation; type: in vivo, human
In short: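 A 3 + 3 escalation started at 10 mg b.i.d. oral, given continuously in 28-day cycles; 10, 15 and 20 mg were predefined. Above 20 mg, steps were 100%, 40%-60% or 25%-39% depending on treatment-related grade 2 or ≥3 toxicity. DLTs were drug-related AEs in cycle 1 (28 days), graded by CTCAE v5.0. Patients dosed as planned in C1, or having a DLT, formed the analysis set.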

bone formation = conditions: rats; 7-day repeated-dose toxicity study; ref Data on file; cited from earlier work
[3] = tested on: advanced, unresectable, or recurrent solid tumors; test: Antitumor activity by investigators, RECIST v1.1, Study 103; type: in vivo, human
In short: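 Investigators assessed tumors by CT/MRI every 8 weeks, at end of treatment and when clinically indicated, using the screening modality and settings, per RECIST v1.1. Endpoints were objective response (CR/PR), disease control (CR/PR/SD) and clinical benefit (CR, PR, or SD lasting ≥23 weeks). All patients receiving ≥1 dose of oral test compound (b.i.d., 28-day cycles) were analysed.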

Apc^Min/+ mice = conditions: cited from earlier work
[4] = tested on: patients with advanced, unresectable, or recurrent solid tumors; test: Bone assessments; type: in vivo, human
In short: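 Both parts used DXA bone density at screening, C2D1 and every 12 weeks (±7 days) from C1D1. Fasting serum β-CTX was measured at screening, C2D1, C3D1, then every 8 weeks and at end of treatment. Dose-escalation added β-CTX at C1D15; expansion added DXA (C2D1 ±7 days) at end of treatment and when clinically indicated. Osteoporosis (T-score < −2.5) and untreated bone metastasis excluded patients.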

[5] = tested on: patients with advanced, unresectable, or recurrent solid tumors; test: Safety assessments; type: in vivo, human
In short: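 Safety covered all AEs of any grade, including DLTs and serious AEs, graded by NCI CTCAE v5.0. Hematology, chemistry and urinalysis were sampled before dosing at scheduled visits. Oral test compound was given b.i.d. in 28-day cycles (10-160 mg dose-escalation; 100 or 120 mg expansion). The analysis set was all patients receiving ≥1 dose.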

ECC10 xenograft = conditions: human gastric cancer cell line (ECC10) xenograft model; cited from earlier work
[6] = tested on: activating transcription factor 4 pathway; conditions: preclinical models of HCC; cited from earlier work
desmoid tumors = conditions: patients with desmoid tumors; cited from earlier work
endometrial cancer = conditions: cited from earlier work

## Cc1c(-c2ccnc(C(F)(F)F)c2)ncn1CC(=O)Nc1ccc(-c2cnccn2)cn1 [RXC004]
Advanced solid tumors
  Objective response rate (ORR): 0%

## C=CCN1CC(=O)N2[C@@H](Cc3ccc(O)cc3F)C(=O)N(Cc3cccc(N4CC(N5CCN(CC)CC5)C4)n3)C[C@@H]2N1C(=O)NCc1ccccc1 [E7386]
[1]; single and repeat dose, large inter-subject variability
  E7386 exposure versus dose: generally increased with dose
[1]; after oral administration on C1D1
  Time at which maximum plasma concentration was reached: 0.5 to 2.0 h
[1]; for each dose
  Geometric mean accumulation ratios for AUC: 1.12-3.81
  Geometric mean accumulation ratios for Cmax: 0.65-3.97
[2]; 160 mg b.i.d. cohort, cycle 1, dose-escalation
  Patients with dose-limiting toxicities (grade 3 decreased appetite): two
[2]; 10-120 mg b.i.d. cohorts, dose-escalation
  Dose-limiting toxicities: no DLTs were observed
[2]; oral, 28-day cycles
  Recommended dose of E7386 monotherapy: 120 mg b.i.d.
Bone formation
  Doses at which effects on bone formation were observed: ≥ 60 mg/kg
[3]; dose-escalation part, SBC at 15 mg b.i.d. and desmoid tumor at 80 mg b.i.d.
  Patients achieving partial response (PR): two
[3]; expansion part
  Partial responses: No PRs were observed
[3]; expansion part, patient with CRC (APC/KRAS/TP53 mutations), 100 mg b.i.d., no tumor size reduction
  Treatment duration with durable SD: ~7 months
[3]; expansion part, patient with HCC, 120 mg b.i.d., with tumor size reduction
  Treatment duration with durable SD: ~7 months
[3]; irrespective of APC mutation status
  Antitumor activity in patients with CRC: did not indicate antitumor activity
[3]; patient with desmoid tumor, 80 mg b.i.d. cohort, ongoing at data cut-off
  Treatment period of responder (PR): > 3.5 years
[3]; patient with solid pseudopapillary neoplasm of the pancreas, 30 mg b.i.d. cohort
  Treatment duration with durable SD: > 2.5 years
Apc^Min/+ mice
  Polyp formation in the intestine: suppressed polyp formation
[4]; 1 of 55 patients, spine: −2.4 at screening to −2.6 on C2D1
  Patients with T-score < −2.5 as per DXA scan during the study: 1.8%
[4]; 7 of 55 patients
  Patients with asymptomatic, post-baseline elevations in β-CTX >1000 pg/ml: 12.7%
[4]; either part of the study
  Bone fractures: No bone fractures were reported; also recorded: no bone fracture was observed
[5]; both parts
  Deaths due to TEAEs: No patients died due to TEAEs
[5]; dose-escalation part
  Nausea (TEAE) frequency: 83.3%
  Patients with grade ≥3 TEAEs: 15 patients
  Patients with grade ≥3 anemia: four
  Vomiting (TEAE) frequency: 61.1%
[5]; dose-escalation part, 13 patients
  TEAEs leading to dose interruption: 36.1%
[5]; dose-escalation part, 35 of 36 patients
  Patients with TEAEs: 97.2%
[5]; dose-escalation part, one patient (decreased appetite)
  TEAEs leading to dose reduction: 2.8%
[5]; dose-escalation part, two patients, not considered related to treatment
  TEAEs leading to study-drug discontinuation: 5.6%
[5]; expansion part
  Nausea (TEAE) frequency: 84.2%
  Patients with grade ≥3 TEAEs: 10 patients
  Patients with grade ≥3 anemia: two
  Patients with grade ≥3 hyponatremia: two
  Patients with grade ≥3 nausea: one
  TEAEs leading to study-drug discontinuation: No patient in the expansion part discontinued the study drug due to TEAEs
  Vomiting (TEAE) frequency: 73.7%
[5]; expansion part, 5 patients
  TEAEs leading to dose interruption: 26.3%
[5]; expansion part, 18 of 19 patients
  Patients with TEAEs: 94.7%
[5]; expansion part, four patients
  TEAEs leading to dose reduction: 21.1%
ECC10 xenograft
  Tumor growth: inhibited tumor growth
[6]
  Effect on activating transcription factor 4 pathway: up-regulate the activating transcription factor 4 pathway

## C[C@@H]1C[C@H](C)CN(S(=O)(=O)c2ccc3c(c2)C(=NO)c2cc(S(=O)(=O)N4C[C@H](C)C[C@H](C)C4)ccc2C3=NO)C1 [tegavivint]
Desmoid tumors
  Nausea incidence: 33%

B1: DKN-01: a DKK-1 antibody targeting the Wnt signaling pathway (antibody, chains of the INN, looked up, V domains shown)
VH: EVQLVESGGGLVQPGGSLRLSCAASGFTFSSYTMSWVRQAPGKGLEWVATISGGGFGTYYPDSVKGRFTISRDNAKNSLYLQMNSLRAEDTAVYYCARPGYNNYYFDIWGQGTTVTVSS
VL: EIVLTQSPATLSLSPGERATLSCHASDSISNSLHWYQQKPGQAPRLLIYYARQSIQGIPARFSGSGSGTDFTLTISSLEPEDFAVYYCQQSESWPLHFGGGTKVEIK
Endometrial cancer
  TEAE nausea incidence: 48.3%
  TEAE vomiting incidence: 24.1%
Endometrial cancer; endometrial cancer, 2 of 26
  Objective response rate (ORR): 7.7%
